Assay results as given in ChEMBL document CHEMBL3817746, “6-Oxooxazolidine-quinazolines as noncovalent inhibitors with the potential to target mutant forms of EGFR” (Bioorg Med Chem, 2016).
pIC50: −log10 of the molar value. Active and inactive are the calls of the source. The calls are words filed in the database; no cut-off is given here.

What was measured:
[1] = target: Epidermal growth factor receptor (Homo sapiens, UniProt P00533, L858R); test: Inhibition of recombinant human EGFR L858R mutant expressed in baculovirus infected insect cells preincubated for 5 mins followed by ATP addition for 30 mins by HTRF assay
Chain of Epidermal growth factor receptor (Homo sapiens, UniProt P00533, L858R) (P00533 25-1210 L858R limits assumed): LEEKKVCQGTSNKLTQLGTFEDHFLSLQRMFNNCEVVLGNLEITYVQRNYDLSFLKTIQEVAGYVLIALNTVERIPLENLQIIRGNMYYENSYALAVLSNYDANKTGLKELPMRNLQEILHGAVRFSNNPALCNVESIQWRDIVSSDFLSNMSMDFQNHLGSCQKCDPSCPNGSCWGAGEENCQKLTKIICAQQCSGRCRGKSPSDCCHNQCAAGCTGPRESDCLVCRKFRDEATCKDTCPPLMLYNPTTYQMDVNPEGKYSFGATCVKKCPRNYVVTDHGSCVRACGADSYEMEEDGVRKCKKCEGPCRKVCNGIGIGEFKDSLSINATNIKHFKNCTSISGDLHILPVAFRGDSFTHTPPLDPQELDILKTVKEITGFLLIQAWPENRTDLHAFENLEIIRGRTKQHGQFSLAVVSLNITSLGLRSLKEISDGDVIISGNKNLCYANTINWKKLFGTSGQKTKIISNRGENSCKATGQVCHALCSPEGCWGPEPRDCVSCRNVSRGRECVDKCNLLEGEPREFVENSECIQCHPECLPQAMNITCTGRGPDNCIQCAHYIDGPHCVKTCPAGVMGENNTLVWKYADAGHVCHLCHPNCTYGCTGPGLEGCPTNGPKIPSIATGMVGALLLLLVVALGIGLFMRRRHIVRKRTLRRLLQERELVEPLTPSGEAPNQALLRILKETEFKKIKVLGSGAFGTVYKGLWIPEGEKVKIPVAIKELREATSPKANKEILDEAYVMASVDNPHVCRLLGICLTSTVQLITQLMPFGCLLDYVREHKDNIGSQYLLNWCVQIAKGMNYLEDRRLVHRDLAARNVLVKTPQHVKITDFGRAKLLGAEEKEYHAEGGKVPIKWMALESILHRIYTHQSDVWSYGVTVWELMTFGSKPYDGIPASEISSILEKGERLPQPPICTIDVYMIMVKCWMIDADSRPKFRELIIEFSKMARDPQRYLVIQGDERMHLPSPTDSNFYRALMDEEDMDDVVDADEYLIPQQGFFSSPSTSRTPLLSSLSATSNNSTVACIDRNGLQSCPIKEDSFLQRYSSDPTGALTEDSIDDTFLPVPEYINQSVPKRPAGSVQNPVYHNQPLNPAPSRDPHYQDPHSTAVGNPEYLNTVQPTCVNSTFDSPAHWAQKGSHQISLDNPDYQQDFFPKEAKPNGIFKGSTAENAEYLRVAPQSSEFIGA
Method in brief: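 Purchased EGFR L858R kinase and substrate were preincubated with compound for 5 min in enzymatic buffer. ATP was then added to start the reaction, which ran 30 min at room temperature. It was stopped with EDTA-containing detection reagents, and HTRF detection ran for 1 h. IC50 was fitted from the dose-response data as the mean of three independent experiments.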

[2] = target: T1, Epidermal growth factor receptor (Homo sapiens, UniProt P00533); test: Inhibition of wild type human EGFR preincubated for 5 mins followed by ATP addition for 30 mins by HTRF assay
T1 sequence (P00533 whole entry): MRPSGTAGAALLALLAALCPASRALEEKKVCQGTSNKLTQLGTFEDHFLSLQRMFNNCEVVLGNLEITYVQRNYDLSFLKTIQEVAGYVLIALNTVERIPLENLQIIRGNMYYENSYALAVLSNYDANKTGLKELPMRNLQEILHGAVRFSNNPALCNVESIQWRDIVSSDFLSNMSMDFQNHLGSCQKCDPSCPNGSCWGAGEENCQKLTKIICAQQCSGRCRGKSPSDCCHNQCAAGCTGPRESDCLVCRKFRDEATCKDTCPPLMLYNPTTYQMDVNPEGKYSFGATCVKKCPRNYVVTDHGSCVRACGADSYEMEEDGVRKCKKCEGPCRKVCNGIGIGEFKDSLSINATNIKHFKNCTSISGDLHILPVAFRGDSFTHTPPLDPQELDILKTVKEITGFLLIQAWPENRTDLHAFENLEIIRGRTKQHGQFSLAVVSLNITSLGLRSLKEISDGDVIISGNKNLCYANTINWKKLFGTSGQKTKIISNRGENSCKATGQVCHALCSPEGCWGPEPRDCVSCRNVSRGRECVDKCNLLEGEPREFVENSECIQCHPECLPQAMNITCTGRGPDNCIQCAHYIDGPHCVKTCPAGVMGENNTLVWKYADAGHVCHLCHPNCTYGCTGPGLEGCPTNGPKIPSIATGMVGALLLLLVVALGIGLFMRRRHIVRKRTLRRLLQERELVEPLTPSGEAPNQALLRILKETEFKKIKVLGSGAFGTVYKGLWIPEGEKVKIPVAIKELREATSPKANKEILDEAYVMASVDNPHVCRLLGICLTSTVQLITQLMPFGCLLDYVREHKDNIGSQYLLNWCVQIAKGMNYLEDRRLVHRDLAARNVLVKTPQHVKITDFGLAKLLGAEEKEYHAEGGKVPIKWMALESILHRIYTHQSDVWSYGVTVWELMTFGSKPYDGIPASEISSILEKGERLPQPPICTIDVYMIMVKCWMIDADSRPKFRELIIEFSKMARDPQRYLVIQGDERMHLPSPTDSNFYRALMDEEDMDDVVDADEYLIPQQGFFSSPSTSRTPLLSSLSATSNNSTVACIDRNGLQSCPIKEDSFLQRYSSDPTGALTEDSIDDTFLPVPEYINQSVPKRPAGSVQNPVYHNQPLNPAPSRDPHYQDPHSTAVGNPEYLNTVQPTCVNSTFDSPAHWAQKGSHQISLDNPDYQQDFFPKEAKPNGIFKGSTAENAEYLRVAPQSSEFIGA

A549 = test: Cytotoxicity against human A549 cells assessed as cell growth inhibition after 72 hrs by MTT assay; format: ADME, cell-based; conditions: A549, 72 h
A-431 = test: Antiproliferative activity against human A431 cells overexpressing wild-type EGFR after 72 hrs by MTT assay; format: functional, cell-based; conditions: A-431, 72 h
NCI-H1975 = test: Antiproliferative activity against human NCI-H1975 cells expressing L858R/T790M mutant EGFR after 72 hrs by MTT assay; format: functional, cell-based; conditions: NCI-H1975, 72 h
[3] = target: Epidermal growth factor receptor (Homo sapiens, UniProt P00533, T790M); test: Inhibition of EGFR T790M mutant (unknown origin) preincubated for 5 mins followed by ATP addition for 30 mins by HTRF assay; format: protein assay
Chain of Epidermal growth factor receptor (Homo sapiens, UniProt P00533, T790M) (P00533 25-1210 T790M limits assumed): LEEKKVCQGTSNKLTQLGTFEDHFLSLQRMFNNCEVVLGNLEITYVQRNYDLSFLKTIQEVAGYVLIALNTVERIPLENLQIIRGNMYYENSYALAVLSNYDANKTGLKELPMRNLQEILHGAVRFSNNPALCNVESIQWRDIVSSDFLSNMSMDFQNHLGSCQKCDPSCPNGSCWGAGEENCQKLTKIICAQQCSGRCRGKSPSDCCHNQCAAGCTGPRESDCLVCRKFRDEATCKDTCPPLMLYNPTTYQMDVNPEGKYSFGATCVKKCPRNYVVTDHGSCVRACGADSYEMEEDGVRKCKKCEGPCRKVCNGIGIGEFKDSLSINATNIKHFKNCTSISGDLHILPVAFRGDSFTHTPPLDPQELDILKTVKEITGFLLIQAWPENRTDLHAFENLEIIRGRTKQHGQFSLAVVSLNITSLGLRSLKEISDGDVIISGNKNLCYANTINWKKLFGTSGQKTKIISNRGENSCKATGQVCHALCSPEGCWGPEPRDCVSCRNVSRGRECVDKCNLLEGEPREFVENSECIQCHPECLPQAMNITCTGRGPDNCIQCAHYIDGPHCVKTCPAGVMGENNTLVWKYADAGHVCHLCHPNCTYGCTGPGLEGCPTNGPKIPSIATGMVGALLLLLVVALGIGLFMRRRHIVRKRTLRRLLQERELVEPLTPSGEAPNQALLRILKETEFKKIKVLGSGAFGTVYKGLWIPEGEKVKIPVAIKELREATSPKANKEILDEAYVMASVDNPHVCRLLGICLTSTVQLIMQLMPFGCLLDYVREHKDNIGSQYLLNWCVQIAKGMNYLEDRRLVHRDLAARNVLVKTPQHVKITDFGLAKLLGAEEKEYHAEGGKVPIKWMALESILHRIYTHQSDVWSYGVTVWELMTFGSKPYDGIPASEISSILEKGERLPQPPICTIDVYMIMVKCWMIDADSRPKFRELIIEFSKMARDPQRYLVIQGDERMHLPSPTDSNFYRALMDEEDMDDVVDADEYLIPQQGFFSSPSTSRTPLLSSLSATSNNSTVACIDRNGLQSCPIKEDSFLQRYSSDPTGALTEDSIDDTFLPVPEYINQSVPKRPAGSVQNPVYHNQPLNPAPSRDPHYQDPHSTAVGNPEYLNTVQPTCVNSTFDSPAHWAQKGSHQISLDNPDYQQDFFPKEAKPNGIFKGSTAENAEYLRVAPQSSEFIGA

HepG2 = test: Cytotoxicity against human HepG2 cells assessed as cell growth inhibition after 72 hrs by MTT assay; format: ADME, cell-based; conditions: HepG2, 72 h
[4] = Chemical stability of the compound assessed as compound remaining at 1 uM at pH 9 after 24 hrs by HPLC-HRMS method; format: physicochemical; conditions: buffer, read-out: Stability
Method in brief: (§1)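 Buffers were 0.2 M PBS at pH 7.4, 9.0 or 10.0, held at 37 °C. Compound stock was made in CH3CN, then diluted into pre-warmed buffer. Aliquots taken at regular time points were injected directly into LC-TOF MS, and percentage of parent compound remaining was read out.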

[5] = Chemical stability of the compound assessed as compound remaining at 1 uM at pH 7.4 after 24 hrs by HPLC-HRMS method; format: physicochemical; conditions: buffer, read-out: Stability; method in brief: as §1
[6] = target: T1, Epidermal growth factor receptor; test: Inhibition of EGF-induced EGFR phosphorylation in human A431 cells at 1 uM preincubated for 1 hr followed by compound washout for 5 hrs and subsequent EGF addition for 15 mins by Western blot analysis; format: cell-based; conditions: A-431
Method in brief: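 A431 cells (5 x 10^5/well) were seeded overnight and treated with 1 µM compound for 1 h at 37 °C. Cells were washed 10 times with fresh medium over 5 h, then stimulated with EGF (20 ng/ml) for 15 min. Lysates were made in RIPA-type buffer with protease inhibitors, and equal protein was immunoblotted for EGFR, p-EGFR and β-actin, with ECL detection.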

[7] = Chemical stability of the compound assessed as compound remaining at 1 uM at pH 10 after 24 hrs by HPLC-HRMS method; format: physicochemical; conditions: buffer, read-out: Stability; method in brief: as §1
[8] = target: T1, Epidermal growth factor receptor; test: Inhibition of EGF-induced EGFR phosphorylation in human A431 cells at 1 uM preincubated for 1 hr followed by EGF addition for 15 mins by Western blot analysis; format: cell-based; conditions: A-431
Method in brief: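 A431 cells (5 x 10^5/well) were seeded overnight. They were exposed to 1 µM compound for 1 h at 37 °C, then immediately given EGF (20 ng/ml) for 15 min. Whole-cell lysates were made in Tris/NaCl/EDTA/SDS/deoxycholate/NP-40 buffer with aprotinin and PMSF, then cleared at 4 °C. Equal protein was run on SDS-PAGE and blotted for EGFR, p-EGFR and β-actin, with ECL detection.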

COc1cc2ncnc(Nc3cccc(Br)c3)c2cc1NC(=O)[C@@H]1COC(=O)N1
pIC50 [1]: 9.42
pIC50 [2]: 9.33
pIC50 (A549): < 4.30
pIC50 (A-431): 5.14
pIC50 (NCI-H1975): 5.04
pIC50 [3]: 6.90
pIC50 (HepG2): < 4.00

CCOc1cc2ncnc(Nc3ccc(Oc4ccc(C)nc4)c(Cl)c3)c2cc1NC(=O)[C@@H]1COC(=O)N1
pIC50 (A-431): 4.95
pIC50 (NCI-H1975): 5.12

CCOc1cc2ncnc(N[C@@H](C)c3ccccc3)c2cc1NC(=O)[C@H]1COC(=O)N1
pIC50 (A-431): 4.82
pIC50 (NCI-H1975): 5.31

CCOc1cc2ncnc(N[C@@H](C)c3ccccc3)c2cc1NC(=O)[C@@H]1COC(=O)N1
pIC50 [1]: 9.15
pIC50 [2]: 8.26
pIC50 (A-431): 4.77
pIC50 (NCI-H1975): 4.81
pIC50 [3]: < 6.00

O=C1N[C@H](C(=O)Nc2cc3c(Nc4ccc(F)c(Cl)c4)ncnc3cc2O[C@H]2CCOC2)CO1
pIC50 (A-431): 4.64
pIC50 (NCI-H1975): 5.03

COc1cc2ncnc(Nc3ccc(F)c(Cl)c3)c2cc1NC(=O)[C@H]1COC(=O)N1
pIC50 (A-431): 4.77
pIC50 (NCI-H1975): 4.67

COc1cc2ncnc(Nc3ccc(F)c(Cl)c3)c2cc1NC(=O)[C@H]1NC(=O)O[C@@H]1C
pIC50 [1]: 9.46
pIC50 [2]: 8.70
pIC50 (A549): < 4.30
pIC50 (A-431): 5.06
pIC50 (NCI-H1975): 5.05
pIC50 [3]: 7.40
pIC50 (HepG2): < 4.30

CCOc1cc2ncnc(Nc3ccc4c(cnn4Cc4cccc(F)c4)c3)c2cc1NC(=O)[C@@H]1COC(=O)N1
pIC50 (A-431): 4.97
pIC50 (NCI-H1975): 4.98

CCOc1cc2ncnc(Nc3ccc(OCc4ccccn4)c(Cl)c3)c2cc1NC(=O)[C@@H]1COC(=O)N1
pIC50 (A-431): < 4.30
pIC50 (NCI-H1975): 4.63

O=C1N[C@H](C(=O)Nc2cc3c(Nc4ccc(F)c(Cl)c4)ncnc3cc2OCCN2CCCCC2)CO1
pIC50 [1]: 8.11
pIC50 [2]: 7.59
pIC50 (A549): 4.37
pIC50 (A-431): 5.46
pIC50 (NCI-H1975): 5.23
pIC50 [3]: 6.48
pIC50 (HepG2): < 4.30

COc1cc2ncnc(Nc3ccc(F)c(Cl)c3)c2cc1NC(=O)[C@@H]1COC(=O)N1
pIC50 [1]: 9.51
pIC50 [2]: 8.97
remaining at 24 h, 1 µM [4]: 89.9%
remaining at 24 h, 1 µM [5]: 97.1%
inhibition [6]: inactive
pIC50 (A549): 4.83
pIC50 (A-431): 5.04
remaining at 24 h, 1 µM [7]: 85.8%
pIC50 (NCI-H1975): 5.17
pIC50 [3]: 7.58
pIC50 (HepG2): < 4.00
inhibition [8]: Active

CCOc1cc2ncnc(Nc3ccc(OCc4cccc(F)c4)c(Cl)c3)c2cc1NC(=O)[C@H]1NC(=O)O[C@@H]1C
pIC50 [1]: 7.92
pIC50 [2]: 8.59
pIC50 (A549): 4.48
pIC50 (A-431): 5.47
pIC50 (NCI-H1975): 5.37
pIC50 [3]: 6.53
pIC50 (HepG2): 4.51

CCOc1cc2ncnc(Nc3ccc(OCc4ccccn4)c(Cl)c3)c2cc1NC(=O)[C@H]1COC(=O)N1
pIC50 (A-431): < 4.30
pIC50 (NCI-H1975): < 4.30

O=C1N[C@H](C(=O)Nc2cc3c(Nc4ccc(F)c(Cl)c4)ncnc3cc2OCCCN2CCOCC2)CO1
pIC50 [1]: 9.08
pIC50 [2]: 8.34
pIC50 (A-431): 4.31
pIC50 (NCI-H1975): 4.91
pIC50 [3]: 7.23

CN1CC[C@H](Oc2cc3ncnc(Nc4ccc(F)c(Cl)c4)c3cc2NC(=O)[C@@H]2COC(=O)N2)C1
pIC50 (A-431): 4.90
pIC50 (NCI-H1975): 4.87

O=C1N[C@@H](C(=O)Nc2cc3c(Nc4ccc(F)c(Cl)c4)ncnc3cc2OCCCN2CCOCC2)CO1
pIC50 (A-431): < 4.30
pIC50 (NCI-H1975): 4.43

O=C1N[C@@H](C(=O)Nc2cc3c(Nc4ccc(F)c(Cl)c4)ncnc3cc2O[C@H]2CCOC2)CO1
pIC50 (A-431): 4.96
pIC50 (NCI-H1975): < 4.30

CN1CCC(COc2cc3ncnc(Nc4ccc(F)c(Cl)c4F)c3cc2NC(=O)[C@@H]2COC(=O)N2)CC1
pIC50 (A-431): 5.61
pIC50 (NCI-H1975): 4.68

COCCOc1cc2ncnc(Nc3ccc(F)c(Cl)c3)c2cc1NC(=O)[C@@H]1COC(=O)N1
pIC50 (A-431): 4.59
pIC50 (NCI-H1975): 4.66

CCOc1cc2ncnc(Nc3ccc(OCc4cccc(F)c4)c(Cl)c3)c2cc1NC(=O)[C@@H]1COC(=O)N1
pIC50 [1]: 8.25
pIC50 [2]: 8.87
pIC50 (A549): 4.94
pIC50 (A-431): 5.41
pIC50 (NCI-H1975): 5.41
pIC50 [3]: 7.27
pIC50 (HepG2): < 4.30

COc1cc2ncnc(Nc3ccc(F)c(Cl)c3)c2cc1NC(=O)[C@@H]1CCC(=O)N1
pIC50 (A-431): 4.66
pIC50 (NCI-H1975): < 4.30

CCOc1cc2ncnc(Nc3ccc(OCC4CC4)c(Cl)c3)c2cc1NC(=O)[C@@H]1COC(=O)N1
pIC50 [1]: 7.28
pIC50 [2]: 7.42
pIC50 (A549): 4.54
pIC50 (A-431): 5.30
pIC50 (NCI-H1975): 5.29
pIC50 [3]: 7.09
pIC50 (HepG2): < 4.00

COc1ccc(Nc2ncnc3cc(OC)c(NC(=O)[C@@H]4COC(=O)N4)cc23)cc1
pIC50 (A-431): 4.46
pIC50 (NCI-H1975): 5.00

COc1cc2ncnc(Nc3cccc(Br)c3)c2cc1NC(=O)[C@H]1COC(=O)N1
pIC50 (A-431): 4.84
pIC50 (NCI-H1975): 4.95

COCCOc1cc2ncnc(Nc3ccc(F)c(Cl)c3)c2cc1NC(=O)[C@H]1COC(=O)N1
pIC50 (A-431): < 4.30
pIC50 (NCI-H1975): < 4.30

CCOc1cc2ncnc(Nc3ccc(OCC4CC4)c(Cl)c3)c2cc1NC(=O)[C@H]1NC(=O)O[C@@H]1C
pIC50 (A-431): 5.13
pIC50 (NCI-H1975): 4.90

COc1cc2ncnc(Nc3cccc(C(F)(F)F)c3)c2cc1NC(=O)[C@@H]1COC(=O)N1
pIC50 (A-431): 4.87
pIC50 (NCI-H1975): 4.96

CN1CCOC[C@@H]1COc1cc2ncnc(Nc3ccc(F)c(Cl)c3)c2cc1NC(=O)[C@@H]1COC(=O)N1
pIC50 (A-431): 4.73
pIC50 (NCI-H1975): 5.13

CCOc1cc2ncnc(Nc3ccc(OCc4cccc(F)c4)c(Cl)c3)c2cc1NC(=O)[C@H]1COC(=O)N1
pIC50 [1]: 8.26
pIC50 [2]: 8.92
pIC50 (A549): < 4.30
pIC50 (A-431): 5.38
pIC50 (NCI-H1975): 5.32
pIC50 [3]: 6.96
pIC50 (HepG2): < 4.00

CN1CCC(COc2cc3ncnc(Nc4ccc(F)c(Cl)c4F)c3cc2NC(=O)[C@H]2COC(=O)N2)CC1
pIC50 (A-431): 5.28
pIC50 (NCI-H1975): 4.87

O=C1N[C@H](C(=O)Nc2cc3c(Nc4ccc(F)c(Cl)c4)ncnc3cc2OCC(F)(F)F)CO1
pIC50 (A-431): 4.47
pIC50 (NCI-H1975): < 4.30

CCOc1cc2ncnc(Nc3ccc4c(cnn4Cc4cccc(F)c4)c3)c2cc1NC(=O)[C@H]1COC(=O)N1
pIC50 (A-431): 4.72
pIC50 (NCI-H1975): < 4.30
